ChEMBL document CHEMBL1177786, “Synthesis of novel beta-carbolines with efficient DNA-binding capacity and potent cytotoxicity” (Bioorg Med Chem Lett, 2010)

Key:
KB = assay: Cytotoxicity against human KB cells by MTT assay; type: functional, cell-based
In short: (§1)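 MTT assay in human tumour lines. IC50 is the compound concentration giving a 50% drop in optical density relative to untreated cells. Values are means of three independent determinations.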

786-0 = assay: Cytotoxicity against human 786-0 cells by MTT assay; type: functional, cell-based; in short: as §1
HepG2 = assay: Cytotoxicity against human HepG2 cells by MTT assay; type: functional, cell-based; in short: as §1
MCF7 = assay: Cytotoxicity against human MCF7 cells by MTT assay; type: functional, cell-based; in short: as §1
OS-RC-2 = assay: Cytotoxicity against human OS-RC2 cells by MTT assay; type: functional, cell-based; in short: as §1
769-P = assay: Cytotoxicity against human 769-P cells by MTT assay; type: functional, cell-based; in short: as §1
[1] = Cytotoxicity against human BCG823 cells by MTT assay; type: functional, cell-based; in short: as §1
HT-29 = assay: Cytotoxicity against human HT-29 cells by MTT assay; type: functional, cell-based; in short: as §1
A-375 = assay: Cytotoxicity against human A375 cells by MTT assay; type: functional, cell-based; in short: as §1
CWR22R = assay: Cytotoxicity against human 22Rv1 cells by MTT assay; type: functional, cell-based; in short: as §1
Calf thymus DNA = assay: Binding affinity to calf thymus DNA assessed as change in melting temperature at drug/DNA ratio 0.2 at pH 7.4; type: nucleic-acid assay; conditions: Bos taurus
In short: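 Thermal denaturation of calf thymus DNA in PE buffer (1 mM Na₂HPO₄, 0.1 mM EDTA, pH 7.4), drug/DNA ratio 0.2; ΔTm taken as Tm of drug–DNA complex minus Tm of DNA alone.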

ΔTm (Calf thymus DNA) [°C]	SMILES	IC50 (KB) [µM]	IC50 (786-0) [µM]	IC50 (HepG2) [µM]	IC50 (MCF7) [µM]	IC50 (OS-RC-2) [µM]	IC50 (769-P) [µM]	IC50 [1] [µM]	IC50 (HT-29) [µM]	IC50 (A-375) [µM]	IC50 (CWR22R) [µM]
–	CCN(CC)CCCCNCc1cc2c3ccccc3n(CCCc3ccccc3)c2cn1	6.1	9.2	3.4	9.1	27.7	10.9	8.8	6.4	5.8	7.6
–	CCN(CC)CCCNCc1cc2c3ccccc3n(Cc3cccc(Cl)c3)c2cn1	7.8	13	11.7	17.4	8	14.3	8.1	9.3	14.7	8.4
–	CCN(CC)CCCCNCc1cc2c3ccccc3n(Cc3cccc(Cl)c3)c2cn1	4.2	19.4	10.8	19.8	6.7	8.2	9.8	12.2	12.6	8.6
20.6	CCCCn1c2ccccc2c2cc(CNCCCN(CC)CC)ncc21	6.2	19.5	4.6	64.2	35.7	2.2	5.9	2.6	44.2	8.8
–	CC(=O)O[C@H]1C(=O)[C@@]2(C)[C@H]([C@H](OC(=O)c3ccccc3)[C@]3(O)C[C@H](OC(=O)[C@H](O)[C@@H](NC(=O)c4ccccc4)c4ccccc4)C(C)=C1C3(C)C)[C@]1(OC(C)=O)CO[C@@H]1C[C@@H]2O [PACLITAXEL]	0.08	< 0.08	< 0.08	1.3	< 0.08	–	1.5	0.38	–	0.08
–	CCN(CC)CCCNCc1cc2c3ccccc3n(Cc3ccc(F)cc3)c2cn1	33.1	6.1	8	31.8	13.6	8.5	2.6	10.2	13.7	3.6
–	CCCCn1c2ccccc2c2cc(CNCCN(CC)CC)ncc21	13.7	37.6	10.1	92.8	> 100	7.4	20.2	7.8	75.9	25.7
–	CCN(CC)CCNCc1cc2c3ccccc3n(Cc3ccc(F)cc3)c2cn1	37.1	13.1	9.1	43.6	93.6	8.8	10.9	36.2	35	9
–	CCN(CC)CCCCNCc1cc2c3ccccc3n(C)c2cn1	70.6	> 100	> 100	> 100	> 100	> 100	> 100	33.1	> 100	> 100
–	CCN(CC)CCNCc1cc2c3ccccc3n(C)c2cn1	> 100	> 100	> 100	> 100	> 100	> 100	75.7	41.1	> 100	> 100
–	CCN(CC)CCCCNCc1cc2c3ccccc3n(Cc3ccccc3)c2cn1	8.2	6.2	3	13.4	55	31	29.3	27	16.2	8.9
